{
  "source": "ChEMBL document CHEMBL5647682",
  "about": "“A selective PIKfyve inhibitor blocks PtdIns(3,5)P(2) production and disrupts endomembrane transport and retroviral budding” (EMBO Rep, 2008)",
  "key": {"[1]": {"target": "1-phosphatidylinositol 3-phosphate 5-kinase FAB1 (Saccharomyces cerevisiae (strain ATCC 204508 / S288c) (Baker's yeast), UniProt P34756)", "sequence (P34756 whole entry)": "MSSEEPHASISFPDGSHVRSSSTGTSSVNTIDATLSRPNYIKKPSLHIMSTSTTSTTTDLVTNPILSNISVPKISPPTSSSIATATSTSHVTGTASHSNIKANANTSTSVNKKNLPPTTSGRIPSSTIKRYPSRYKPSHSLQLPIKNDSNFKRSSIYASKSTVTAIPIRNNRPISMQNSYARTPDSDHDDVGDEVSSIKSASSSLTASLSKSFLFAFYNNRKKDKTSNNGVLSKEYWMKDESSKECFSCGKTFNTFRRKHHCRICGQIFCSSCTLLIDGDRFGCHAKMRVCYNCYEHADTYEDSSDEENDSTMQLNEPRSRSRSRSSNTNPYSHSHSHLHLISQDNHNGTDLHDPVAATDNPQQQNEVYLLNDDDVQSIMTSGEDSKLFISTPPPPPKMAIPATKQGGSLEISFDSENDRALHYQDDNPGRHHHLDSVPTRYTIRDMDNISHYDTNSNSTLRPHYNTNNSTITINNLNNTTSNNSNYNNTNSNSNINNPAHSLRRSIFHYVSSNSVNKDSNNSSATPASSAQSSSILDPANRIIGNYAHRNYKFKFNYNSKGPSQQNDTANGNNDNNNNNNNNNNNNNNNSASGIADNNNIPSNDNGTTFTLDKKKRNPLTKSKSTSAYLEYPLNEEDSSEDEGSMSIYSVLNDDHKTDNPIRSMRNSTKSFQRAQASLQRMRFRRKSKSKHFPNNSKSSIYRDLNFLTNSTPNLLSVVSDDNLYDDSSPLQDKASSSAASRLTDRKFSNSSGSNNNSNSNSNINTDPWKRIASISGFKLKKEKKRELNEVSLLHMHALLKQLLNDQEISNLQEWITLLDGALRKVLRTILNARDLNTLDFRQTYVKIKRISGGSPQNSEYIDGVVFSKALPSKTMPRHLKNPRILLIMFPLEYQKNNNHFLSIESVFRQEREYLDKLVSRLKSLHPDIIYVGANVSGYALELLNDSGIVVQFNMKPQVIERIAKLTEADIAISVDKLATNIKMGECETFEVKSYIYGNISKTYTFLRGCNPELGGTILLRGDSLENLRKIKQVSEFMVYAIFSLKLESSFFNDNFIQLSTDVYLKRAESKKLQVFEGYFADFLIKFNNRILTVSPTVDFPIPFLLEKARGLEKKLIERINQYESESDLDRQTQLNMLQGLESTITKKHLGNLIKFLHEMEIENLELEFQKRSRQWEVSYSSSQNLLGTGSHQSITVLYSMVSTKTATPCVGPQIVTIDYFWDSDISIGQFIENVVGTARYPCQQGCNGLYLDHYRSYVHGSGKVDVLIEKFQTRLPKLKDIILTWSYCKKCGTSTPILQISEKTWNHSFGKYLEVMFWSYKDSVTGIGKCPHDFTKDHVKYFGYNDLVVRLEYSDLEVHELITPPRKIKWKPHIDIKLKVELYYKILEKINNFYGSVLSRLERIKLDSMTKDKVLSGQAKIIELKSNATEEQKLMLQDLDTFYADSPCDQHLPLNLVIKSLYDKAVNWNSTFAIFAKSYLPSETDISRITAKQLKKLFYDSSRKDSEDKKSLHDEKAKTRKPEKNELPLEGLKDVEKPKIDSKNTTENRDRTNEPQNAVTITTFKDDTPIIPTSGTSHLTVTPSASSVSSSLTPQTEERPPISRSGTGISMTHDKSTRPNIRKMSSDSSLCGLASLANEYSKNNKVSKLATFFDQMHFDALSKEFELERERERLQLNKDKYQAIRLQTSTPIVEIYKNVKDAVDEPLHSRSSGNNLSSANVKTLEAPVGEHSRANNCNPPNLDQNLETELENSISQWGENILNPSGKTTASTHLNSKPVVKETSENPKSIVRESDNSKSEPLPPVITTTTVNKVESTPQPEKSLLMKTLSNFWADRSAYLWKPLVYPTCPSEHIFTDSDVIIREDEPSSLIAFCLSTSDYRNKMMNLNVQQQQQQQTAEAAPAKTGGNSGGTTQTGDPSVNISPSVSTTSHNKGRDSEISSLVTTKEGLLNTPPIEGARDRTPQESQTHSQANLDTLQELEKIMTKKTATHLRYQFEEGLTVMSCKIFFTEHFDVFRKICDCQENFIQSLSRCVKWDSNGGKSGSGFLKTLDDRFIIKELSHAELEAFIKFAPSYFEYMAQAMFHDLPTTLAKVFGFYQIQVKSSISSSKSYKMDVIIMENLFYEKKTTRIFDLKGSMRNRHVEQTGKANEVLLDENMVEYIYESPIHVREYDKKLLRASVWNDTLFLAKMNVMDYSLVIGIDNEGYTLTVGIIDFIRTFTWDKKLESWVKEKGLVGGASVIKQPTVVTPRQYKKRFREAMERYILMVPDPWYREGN", "test": "Inhibition of Saccharomyces cerevisiae GST-tagged Fab1 incubated for 15 mins in presence of ATP"}, "NIH3T3 [2]": {"test_system": "NIH3T3", "settings": "Mus musculus, dose 800.0 nM"}, "COS-7 [3]": {"test_system": "COS-7", "test": "Induction of EGF localization in african green monkey COS7 cells at 800 nM preincubated for 2 hrs followed by EGF stimulation and measured after 60 mins", "format": "functional, cell-based", "settings": "Chlorocebus aethiops, time 3.0 hrs"}, "NIH3T3 [4]": {"test_system": "NIH3T3", "test": "Induction of swollen vesicle phenotype in mouse NIH3T3 cells at 800 nM incubated for 120 mins by time-lapse analysis", "format": "functional, cell-based", "method_in_brief": "(§1)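 Live imaging of NIH3T3 cells on glass-bottom dishes in phenol red-free DMEM/10% DCS at 37°C, 10% CO2. Cells given 800 nM compound and phase imaged for 120 min, frames every 10 s. Then washed, placed in drug-free medium and filmed a further 130 min.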"}, "[5]": {"test": "Effect on PtdIns(3,5)P2 production in [32p]pi labelled serum stimulated mouse NIH3T3 cells at 800 nM (reference value: 2219 +/- 71)", "format": "functional", "method_in_brief": "(§2)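 Sub-confluent NIH3T3 cells in 6 cm dishes, moved to phosphate-free medium and labelled with 0.3 mCi/ml 32Pi for 1 h, then treated with or without inhibitor for 20 min. Lysis in ice-cold 1 M HCl, scraping, lipid extraction and HPLC analysis of labelled phosphoinositides.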"}, "[6]": {"test": "Selectivity ratio of IC50 for GST-tagged Ptdlns3p P110alpha (unknown origin) to IC50 for Saccharomyces cerevisiae GST-tagged PIKfyve"}, "[7]": {"test": "Effect on PtdIns(4,5)P2 production in [32p]pi labelled serum stimulated mouse NIH3T3 cells at 800 nM (reference value: 487335 +/- 641)", "format": "functional", "method_in_brief": "as §2"}, "NIH3T3 [8]": {"test_system": "NIH3T3", "test": "Induction of CI-MPR localization in perinuclear vesicle of mouse NIH-3T3 at 800 nM incubated for 2 hrs", "format": "functional, cell-based"}, "[9]": {"test": "Inhibition of Saccharomyces cerevisiae GST-tagged PIKfyve"}, "NIH3T3 [10]": {"test_system": "NIH3T3", "test": "Induction of EEA1 localization in lumenal vesicles of mouse NIH3T3 cells at 800 nM incubated for 2 hrs", "format": "functional, cell-based", "method_in_brief": "(§3)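 NIH3T3 cells on coverslips, untreated or given 800 nM compound for 2 h. Fixed in 4% paraformaldehyde, permeabilized in 0.2% Triton X-100, blocked in 2% BSA, then anti-EEA1 staining. Confocal single 0.4 μm optical sections, with phase image merged onto the fluorescence image.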"}, "[11]": {"test": "Effect on PtdIns3P production in [32p]pi labelled serum stimulated mouse NIH3T3 cells at 800 nM (reference value: 7685 +/- 307)", "format": "functional", "method_in_brief": "as §2"}, "NIH3T3 [12]": {"test_system": "NIH3T3", "test": "Reversal of swollen vesicle phenotype in mouse NIH3T3 cells expressing Fab1 assessed as reduction in size of swollen vesicles at 800 nM incubated for 2 hrs by phase contrast microscopic analysis", "format": "functional, cell-based"}, "NIH3T3 [13]": {"test_system": "NIH3T3", "test": "Inhibition of autophagy in mouse NIH3T3 cells transfected with GFP-tagged LC3 assessed as accumulation of LC3 in enlarged vesicles at 800 nM after 2 hrs", "format": "functional, cell-based", "method_in_brief": "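NIH3T3 cells transfected with GFP-LC3 (Lipofectamine 2000), examined 48 h post-transfection. Left untreated or treated 2 h with 800 nM compound, fixed in 4% paraformaldehyde, and GFP, phase and overlay images taken by confocal microscopy as 0.4 μm optical sections.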"}, "NIH3T3 [14]": {"test_system": "NIH3T3", "test": "Inhibition of PKB phosphorylation at Ser473 residue in mouse NIH3T3 cells at 800 nM under serum starved condition", "format": "cell-based", "method_in_brief": "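NIH3T3 cells, 200,000 per well, grown in DMEM/10% donor calf serum, then held 18 h in 0.1% DCS. Pretreated 15 min with vehicle (DMSO), 800 nM inhibitor, 20 nM rapamycin or 10 μM LY294002, then left unstimulated or stimulated 15 min with 10% DCS. Lysates run on 10% SDS-PAGE, PVDF immunoblot with specific antibodies.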"}, "NIH3T3 [15]": {"test_system": "NIH3T3", "test": "Inhibition of cell growth in mouse NIH3T3 cells after 7 days", "format": "functional", "settings": "time 7 day"}, "Homo sapiens": {"species_on_record": "Homo sapiens", "test": "Inhibition of type 2 gamma PtdInsP (unknown origin) at 10 uM relative to control"}, "NIH3T3 [16]": {"test_system": "NIH3T3", "test": "Induction of swollen vesicle phenotype in mouse NIH3T3 cells incubated for 120 mins by time-lapse analysis", "format": "functional, cell-based", "settings": "NIH3T3, 2 h", "method_in_brief": "as §1"}, "NIH3T3 [17]": {"test_system": "NIH3T3", "test": "Reversal of swollen vesicle phenotype in mouse NIH3T3 cells expressing Fab1 assessed as reduction in number of swollen vesicles at 800 nM incubated for 2 hrs by phase contrast microscopic analysis", "format": "functional", "design": "scale not given: the % may be the effect or the level left"}, "MEF": {"test_system": "MEF", "test": "Induction of swollen vesicle phenotype in MEF cells at 800 nM incubated for 120 mins by time-lapse analysis", "format": "functional, cell-based", "settings": "Mus musculus"}, "NIH3T3 [18]": {"test_system": "NIH3T3", "test": "Induction of EEA1 localization in vesicular structures of mouse NIH3T3 cells at 800 nM incubated for 2 hrs", "format": "functional, cell-based", "method_in_brief": "as §3"}, "NIH3T3 [19]": {"test_system": "NIH3T3", "test": "Induction of cell division in mouse NIH3T3 cells at 800 nM", "format": "functional, cell-based"}, "COS-7 [20]": {"test_system": "COS-7", "test": "Induction of swollen vesicle phenotype in african green monkey COS-7 cells at 800 nM incubated for 120 mins by time-lapse analysis", "format": "functional, cell-based", "settings": "Chlorocebus aethiops"}, "[21]": {"test": "Inhibition of mouse type 1 alpha PtdInsP"}, "MCF-10A": {"test_system": "MCF-10A", "test": "Induction of swollen vesicle phenotype in human MCF-10A cells at 800 nM incubated for 120 mins by time-lapse analysis", "format": "functional, cell-based"}, "[22]": {"test": "Effect on PtdIns(3,4)P2 production in [32p]pi labelled serum stimulated mouse NIH3T3 cells at 800 nM (reference value: 1366 +/- 44)", "format": "functional", "method_in_brief": "as §2"}, "[23]": {"target": "Phosphatidylinositol 4,5-bisphosphate 3-kinase catalytic subunit alpha isoform (Homo sapiens, UniProt P42336)", "sequence (P42336 whole entry, canonical isoform)": "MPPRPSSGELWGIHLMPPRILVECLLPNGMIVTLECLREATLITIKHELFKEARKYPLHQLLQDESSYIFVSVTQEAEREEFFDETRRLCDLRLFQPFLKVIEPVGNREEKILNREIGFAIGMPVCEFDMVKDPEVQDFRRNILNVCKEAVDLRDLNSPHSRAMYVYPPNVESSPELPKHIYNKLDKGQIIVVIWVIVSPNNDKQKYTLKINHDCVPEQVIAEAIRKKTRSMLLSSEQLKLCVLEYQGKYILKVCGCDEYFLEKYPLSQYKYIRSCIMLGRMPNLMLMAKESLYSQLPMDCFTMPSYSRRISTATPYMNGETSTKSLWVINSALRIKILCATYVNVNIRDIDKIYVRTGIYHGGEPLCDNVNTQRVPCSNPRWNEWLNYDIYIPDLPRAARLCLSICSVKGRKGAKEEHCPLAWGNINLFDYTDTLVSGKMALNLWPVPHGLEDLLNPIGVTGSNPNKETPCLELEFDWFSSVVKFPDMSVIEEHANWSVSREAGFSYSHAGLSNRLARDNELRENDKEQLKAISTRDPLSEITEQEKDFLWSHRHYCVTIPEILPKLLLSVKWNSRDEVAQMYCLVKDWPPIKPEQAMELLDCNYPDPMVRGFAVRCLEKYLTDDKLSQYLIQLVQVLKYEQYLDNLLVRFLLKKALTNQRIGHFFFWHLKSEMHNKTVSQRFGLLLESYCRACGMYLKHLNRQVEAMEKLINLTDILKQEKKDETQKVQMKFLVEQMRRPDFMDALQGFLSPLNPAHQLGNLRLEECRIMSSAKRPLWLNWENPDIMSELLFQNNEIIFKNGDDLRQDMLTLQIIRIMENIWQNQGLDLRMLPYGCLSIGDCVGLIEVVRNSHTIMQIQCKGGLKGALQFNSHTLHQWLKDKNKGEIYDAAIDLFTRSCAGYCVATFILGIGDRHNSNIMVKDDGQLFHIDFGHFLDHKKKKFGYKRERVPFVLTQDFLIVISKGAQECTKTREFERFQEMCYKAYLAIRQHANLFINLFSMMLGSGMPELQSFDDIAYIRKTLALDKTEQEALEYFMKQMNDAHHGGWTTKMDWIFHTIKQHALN", "test": "Inhibition of GST-tagged Ptdlns3p P110alpha (unknown origin) expressed in baculovirus infected insect cells incubated for 15 mins in presence of ATP"}, "NIH3T3 [24]": {"test_system": "NIH3T3", "test": "Induction of EGF localization in mouse NIH3T3 cells at 800 nM preincubated for 2 hrs followed by EGF stimulation and measured after 60 mins", "format": "functional, cell-based", "settings": "time 3.0 hrs"}, "[25]": {"test": "Effect on PtdIns4P production in [32p]pi labelled serum stimulated mouse NIH3T3 cells at 800 nM (reference value: 212147 +/- 5485)", "format": "functional", "method_in_brief": "as §2"}, "MDCK": {"test_system": "MDCK", "test": "Induction of swollen vesicle phenotype in MDCK cells at 800 nM incubated for 120 mins by time-lapse analysis", "format": "functional, cell-based", "settings": "Canis lupus familiaris"}},
  "note": "The source made the active and inactive calls. No cut-off for these calls is given here.",
  "data": [
    {"smiles": "Oc1cccc(-c2nc(N3CCOCC3)c3oc4ncccc4c3n2)c1", "note": "[PI-103]", "values": [
      {"measurement": "IC50", "setting": "[1]", "result": "> 10000", "unit": "nM"},
      {"measurement": "inhibition", "setting": "NIH3T3 [2]", "result": "Active"}
    ]},
    {"smiles": "Nc1ccc(C(=O)Nc2cccc(-c3nc(N4CCOCC4)c4oc5ncccc5c4n3)c2)cn1", "values": [
      {"measurement": "Activity", "setting": "COS-7 [3]", "result": "Active"},
      {"measurement": "Activity", "setting": "NIH3T3 [4]", "result": "Active"},
      {"measurement": "Activity", "setting": "[5]", "result": 465},
      {"measurement": "Ratio IC50", "setting": "[6]", "result": 100},
      {"measurement": "Activity", "setting": "[7]", "result": 393289},
      {"measurement": "Activity", "setting": "NIH3T3 [8]", "result": "Active"},
      {"measurement": "IC50", "setting": "[9]", "result": 33, "unit": "nM"},
      {"measurement": "Activity", "setting": "NIH3T3 [10]", "result": "Active"},
      {"measurement": "IC50", "setting": "[1]", "result": "> 5000", "unit": "nM"},
      {"measurement": "Activity", "setting": "[11]", "result": 7476},
      {"measurement": "Activity", "setting": "NIH3T3 [12]", "result": "Active"},
      {"measurement": "Activity", "setting": "NIH3T3 [13]", "result": "Active"},
      {"measurement": "inhibition", "setting": "NIH3T3 [14]", "result": "inactive"},
      {"measurement": "inhibition (INH)", "setting": "NIH3T3 [15]", "result": 25, "unit": "%"},
      {"measurement": "inhibition", "setting": "Homo sapiens", "result": "inactive"},
      {"measurement": "EC50", "setting": "NIH3T3 [16]", "result": 400, "unit": "nM"},
      {"measurement": "Activity", "setting": "NIH3T3 [17]", "result": 50, "unit": "%"},
      {"measurement": "Activity", "setting": "MEF", "result": "Active"},
      {"measurement": "Activity", "setting": "NIH3T3 [18]", "result": "Active"},
      {"measurement": "Activity", "setting": "NIH3T3 [19]", "result": "inactive"},
      {"measurement": "Activity", "setting": "COS-7 [20]", "result": "Active"},
      {"measurement": "IC50", "setting": "[21]", "result": "> 2000", "unit": "nM"},
      {"measurement": "Activity", "setting": "MCF-10A", "result": "Active"},
      {"measurement": "Activity", "setting": "[22]", "result": 1319},
      {"measurement": "IC50", "setting": "[23]", "result": 3300, "unit": "nM"},
      {"measurement": "Activity", "setting": "NIH3T3 [24]", "result": "Active"},
      {"measurement": "Activity", "setting": "[25]", "result": 194539},
      {"measurement": "Activity", "setting": "MDCK", "result": "Active"}
    ]}
  ]
}
